ChEMBL document CHEMBL4828745, “Discovery and Structure-Activity Relationships of Quinazolinone-2-carboxamide Derivatives as Novel Orally Efficacious Antimalarials” (J Med Chem, 2021)

Experiments:
[1] = AUC (0 to infinity) in Swiss outbred mouse at 0.95 mg/kg, iv by LC-MS analysis; assay type: ADME, organism-based; design: route intravenous, time infinity, dose 0.95 mg/kg; details: in vivo
[2] = Half life in Sprague-Dawley rat at 5.6 mg/kg, po by LC-MS analysis; assay type: ADME, organism-based; details: in vivo
In short: (§1)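 Male Sprague Dawley rats (n = 3) dosed orally at 5.6 mg/kg with the Na·4H2O salt suspended in 0.5% methyl cellulose in water. Plasma was sampled over time. Bioavailability was taken relative to the 1 mg/kg IV arm.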

[3] = Plasma clearance in Swiss outbred mouse at 0.95 mg/kg, iv by LC-MS analysis; assay type: ADME, organism-based
[4] = Oral bioavailability in Sprague-Dawley rat at 5.6 mg/kg by LC-MS analysis; assay type: ADME, organism-based; details: in vivo; in short: as §1
[5] = Half life in Sprague-Dawley rat at 1 mg/kg, iv by LC-MS analysis; assay type: ADME, organism-based; details: in vivo
In short: (§2)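 Male Sprague Dawley rats (n = 3) dosed IV at 1 mg/kg with the Na·4H2O salt in 50% DMA/50% PEG400. Plasma concentration–time profiles were obtained, and non-compartmental parameters are given as mean ± SD.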

[6] = Volume of distribution at steady state in Sprague-Dawley rat plasma at 1 mg/kg, iv by LC-MS analysis; assay type: ADME, organism-based; details: read-out: Vdss; in short: as §2
[7] = Plasma clearance in Sprague-Dawley rat at 1 mg/kg, iv by LC-MS analysis; assay type: ADME, organism-based; in short: as §2
[8] = Tmax in Sprague-Dawley rat at 5.6 mg/kg, po by LC-MS analysis; assay type: ADME, organism-based; details: in vivo; in short: as §1
[9] = Cmax in Sprague-Dawley rat at 5.6 mg/kg, po by LC-MS analysis; assay type: ADME, organism-based; design: route oral, dose 5.6 mg/kg; details: in vivo; in short: as §1
[10] = AUC (0 to infinity) in Sprague-Dawley rat at 1 mg/kg, iv by LC-MS analysis; assay type: ADME, organism-based; design: route intravenous, time infinity, dose 1 mg/kg; details: in vivo; in short: as §2
[11] = Clearance in Swiss outbred mouse blood at 0.95 mg/kg, iv by LC-MS analysis; assay type: ADME, organism-based
[12] = AUC (0 to infinity) in Sprague-Dawley rat at 5.6 mg/kg, po by LC-MS analysis; assay type: ADME, organism-based; design: time infinity, route oral, dose 5.6 mg/kg; details: in vivo; in short: as §1
[13] = target: Matrix metalloproteinase-14 (Homo sapiens) (UniProt P50281); assay: Inhibition of human MMP14 assessed as fluorescence intensity using Mca-Pro-Leu-Ala-Cys(p-OmeBz)-Trp-Ala-Arg(Dpa)-NH2 as substrate at 10 uM incubated for 60 mins relative to control
[14] = target: T1, Interstitial collagenase (Homo sapiens) (UniProt P03956); assay: Inhibition of human MMP1 assessed as fluorescence intensity using DNP-Pro-Cha-Gly-Cys(Me)-His-Ala-Lys(n-Me-Abz)-NH2 as substrate at 10 uM incubated for 20 mins relative to control
T1 sequence (whole entry): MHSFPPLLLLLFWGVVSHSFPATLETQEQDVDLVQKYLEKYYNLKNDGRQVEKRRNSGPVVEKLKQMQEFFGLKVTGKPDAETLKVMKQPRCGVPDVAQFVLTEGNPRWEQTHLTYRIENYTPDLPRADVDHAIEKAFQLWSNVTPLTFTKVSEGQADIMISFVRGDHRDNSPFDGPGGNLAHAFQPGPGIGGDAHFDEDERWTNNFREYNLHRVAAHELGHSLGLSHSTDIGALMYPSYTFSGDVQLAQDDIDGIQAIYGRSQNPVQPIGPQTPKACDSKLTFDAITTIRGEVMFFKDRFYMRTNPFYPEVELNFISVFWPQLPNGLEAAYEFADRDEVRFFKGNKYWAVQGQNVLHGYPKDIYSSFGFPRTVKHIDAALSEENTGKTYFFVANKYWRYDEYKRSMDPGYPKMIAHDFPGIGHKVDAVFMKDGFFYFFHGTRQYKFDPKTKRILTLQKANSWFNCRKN

Row | SMILES | AUC(0-inf) [1] | half-life [2] | clearance [3] | bioavailability [4] | half-life [5] | Vd [6] | clearance [7] | Tmax [8] | Cmax [9] | AUC(0-inf) [10] | clearance [11] | AUC(0-inf) [12] | inhibition [13] | inhibition [14]
1 | CCc1cccc(CNC(=O)c2nc3cccc(COCc4ccc(C(=O)[O-])cc4)c3c(=O)[nH]2)c1.O.O.O.O.[Na+] | 1.1 µM·h | 3.2 h | 31 mL/min/kg | 34% | 5.3 h | 0.88 L/kg | 9.5 mL/min/kg | 0.5 h | 1700 nM | 3.7 µM·h | 57 mL/min/kg | 6.9 µM·h |  | 
2 | CCc1cccc(CNC(=O)c2nc3cccc(COCc4ccc(C(=O)O)cc4)c3c(=O)[nH]2)c1 |  |  |  |  |  |  |  |  |  |  |  |  | 10.8% | 11.3%
